Measurements as given in ChEMBL document CHEMBL4387720, “Lead generation of 1,2-dithiolanes as exon 19 and exon 21 mutant EGFR tyrosine kinase inhibitors” (Bioorg Med Chem Lett, 2019).

Experiments:
[1] = molecular target: T1, Epidermal growth factor receptor (Homo sapiens, UniProt P00533, L858R)
A549 [2] = test: cells; format: functional; settings: Homo sapiens, A549, 48 h
NCI-H322M [3] = test: cells; format: functional; settings: Homo sapiens, 48 h
NCI-H460 [4] = test: cells; format: functional; settings: Homo sapiens, NCI-H460, 48 h
MOLT-4 = test: cells; format: functional; settings: Homo sapiens, MOLT-4, 48 h
A549 [5] = test: Cytotoxicity against human A549 cells assessed as reduction in measured protein incubated for 48 hrs by SRB assay; format: functional; settings: A549, 48 h, read-out: LC50 (the source's name)
In short: (§1)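 Tested in the NCI-60 panel with a five-dose response curve, each value the mean of 2 experiments.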

NCI-H322M [6] = test: Cytotoxicity against human NCI-H322M cells assessed as reduction in measured protein incubated for 48 hrs by SRB assay; format: functional; settings: read-out: LC50 (the source's name)
In short: as §1

NCI-H460 [7] = test: Cytotoxicity against human NCI-H460 cells assessed as reduction in measured protein incubated for 48 hrs by SRB assay; format: functional; settings: NCI-H460, 48 h, read-out: LC50 (the source's name)
In short: as §1

CCRF-CEM [8] = test: Cytotoxicity against human CCRF-CEM cells assessed as reduction in measured protein incubated for 48 hrs by SRB assay; format: functional; settings: read-out: LC50 (the source's name)
In short: as §1

NCI-H322M [9] = test: Therapeutic index, ratio of LC50 for human NCI-H322M cells to GI50 for human NCI-H322M cells; format: functional
In short: (§2)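 NCI-60 panel screen using five-dose response curves, each value an average of 2 experiments. […] The therapeutic index is calculated as LC50/GI50 for the same cell line.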

NCI-H460 [10] = test: Therapeutic index, ratio of LC50 for human NCI-H460 cells to GI50 for human NCI-H460 cells; format: functional
In short: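 NCI-60 panel cell growth assay. Five-point dose-response curves; each value is the average of 2 experiments. […] Therapeutic index is calculated as LC50/GI50.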

CCRF-CEM [11] = test: Therapeutic index, ratio of LC50 for human CCRF-CEM cells to GI50 for human CCRF-CEM cells; format: functional
In short: as §2

[12] = molecular target: Epidermal growth factor receptor (Homo sapiens, UniProt P00533, G719S); test: Binding affinity to human partial length EGFR G719S mutant (R669 to V1011 residues) expressed in bacterial expression system by KinomeScan assay
In short: (§3)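 Competition binding against an immobilized active-site-directed ligand. Bound kinase is quantified by qPCR of its DNA tag. Kd values come from duplicate 11-point dose-response curves.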

[13] = molecular target: Epidermal growth factor receptor (Homo sapiens, UniProt P00533, L858R/T790M); test: Inhibition of human partial length EGFR L858R/T790M mutant (R669 to V1011 residues) expressed in mammalian expression system by competition binding assay based KinomeScan assay
In short: as §3

[14] = molecular target: Epidermal growth factor receptor (Homo sapiens, UniProt P00533, L747-S752DEL/P753S); test: Binding affinity to human partial length EGFR L747-S752del/P753S mutant expressed in bacterial expression system by KinomeScan assay
In short: as §3

[15] = molecular target: Epidermal growth factor receptor (Homo sapiens, UniProt P00533, L747-T751DEL); test: Binding affinity to human partial length EGFR L747-T751del/Sins mutant expressed in bacterial expression system by KinomeScan assay
In short: as §3

[16] = molecular target: Epidermal growth factor receptor (Homo sapiens, UniProt P00533, A750P/L747-E749DEL); test: Binding affinity to human partial length EGFR L747-E749del/A750P mutant expressed in bacterial expression system by KinomeScan assay
In short: as §3

[17] = molecular target: Epidermal growth factor receptor (Homo sapiens, UniProt P00533, L861Q); test: Binding affinity to human partial length EGFR L861Q mutant (R669 to V1011 residues) expressed in bacterial expression system by KinomeScan assay
In short: as §3

Homo sapiens = species on record: Homo sapiens; test: Selectivity ratio, ratio of IC50 for probe binding to HER2 (unknown origin) to IC50 for probe binding to EGFR L858R mutant (unknown origin)
In short: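 Ratio of two IC50 values measured in the rabbit reticulocyte lysate competition binding assay: HER2 and EGFR L858R. Each IC50 comes from displacement of an active-site-dependent probe, read by luminescence, with a ten-point dose-response. Each IC50 is the average of triplicate experiments.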

[18] = molecular target: Tyrosine-protein kinase BTK (Homo sapiens) (UniProt Q06187); test: Inhibition of probe binding to BTK (unknown origin) using rabbit reticulate lysate system at 250 nM after 1 hr by luminescence assay relative to control
[19] = molecular target: Cytoplasmic tyrosine-protein kinase BMX (Homo sapiens) (UniProt P51813); test: Inhibition of probe binding to BMX (unknown origin) using rabbit reticulate lysate system at 250 nM after 1 hr by luminescence assay relative to control
[20] = molecular target: Tyrosine-protein kinase ITK/TSK (Homo sapiens) (UniProt Q08881); test: Inhibition of probe binding to ITK (unknown origin) using rabbit reticulate lysate system at 250 nM after 1 hr by luminescence assay relative to control
[21] = molecular target: Tyrosine-protein kinase Tec (Homo sapiens) (UniProt P42680); test: Inhibition of probe binding to TEC (unknown origin) using rabbit reticulate lysate system at 250 nM after 1 hr by luminescence assay relative to control
[22] = molecular target: T1, Epidermal growth factor receptor; test: Binding affinity to human partial length EGFR L858R mutant (R669 to V1011 residues) expressed in bacterial expression system under full equilibrating condition by scanKINETIC assay
In short: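 Binding kinetics are read from Kd values measured under four dose-response arms. Arm A is full equilibration. Arm B is equilibrate, then 3-fold dilution, then equilibrate. Arm C is partial equilibration. Arm D is predilution followed by full equilibration. Comparing the arms assesses reversibility of binding.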

Cytochrome P450 1A2 = Cytochrome P450 1A2 (Homo sapiens, UniProt P05177); test: Inhibition of CYP1A2 (unknown origin); format: ADME
Cytochrome P450 3A4 = Cytochrome P450 3A4 (Homo sapiens, UniProt P08684); test: Inhibition of CYP3A4 (unknown origin); format: ADME
Cytochrome P450 2C9 = Cytochrome P450 2C9 (Homo sapiens, UniProt P11712); test: Inhibition of CYP2C9 (unknown origin); format: ADME
Cytochrome P450 2C19 = Cytochrome P450 2C19 (Homo sapiens, UniProt P33261); test: Inhibition of CYP2C19 (unknown origin); format: ADME
Cytochrome P450 2D6 = Cytochrome P450 2D6 (Homo sapiens, UniProt P10635); test: Inhibition of CYP2D6 (unknown origin); format: ADME
[23] = Half life in human S9 fraction; format: ADME, subcellular
[24] = Half life in rat liver microsomes; format: ADME, Microsome
[25] = Half life in human liver microsomes; format: ADME, Microsome
[26] = Half life in rat hepatocytes; format: ADME, cell-based, Hepatocyte

T1 sequence (P00533 25-1210 L858R limits assumed): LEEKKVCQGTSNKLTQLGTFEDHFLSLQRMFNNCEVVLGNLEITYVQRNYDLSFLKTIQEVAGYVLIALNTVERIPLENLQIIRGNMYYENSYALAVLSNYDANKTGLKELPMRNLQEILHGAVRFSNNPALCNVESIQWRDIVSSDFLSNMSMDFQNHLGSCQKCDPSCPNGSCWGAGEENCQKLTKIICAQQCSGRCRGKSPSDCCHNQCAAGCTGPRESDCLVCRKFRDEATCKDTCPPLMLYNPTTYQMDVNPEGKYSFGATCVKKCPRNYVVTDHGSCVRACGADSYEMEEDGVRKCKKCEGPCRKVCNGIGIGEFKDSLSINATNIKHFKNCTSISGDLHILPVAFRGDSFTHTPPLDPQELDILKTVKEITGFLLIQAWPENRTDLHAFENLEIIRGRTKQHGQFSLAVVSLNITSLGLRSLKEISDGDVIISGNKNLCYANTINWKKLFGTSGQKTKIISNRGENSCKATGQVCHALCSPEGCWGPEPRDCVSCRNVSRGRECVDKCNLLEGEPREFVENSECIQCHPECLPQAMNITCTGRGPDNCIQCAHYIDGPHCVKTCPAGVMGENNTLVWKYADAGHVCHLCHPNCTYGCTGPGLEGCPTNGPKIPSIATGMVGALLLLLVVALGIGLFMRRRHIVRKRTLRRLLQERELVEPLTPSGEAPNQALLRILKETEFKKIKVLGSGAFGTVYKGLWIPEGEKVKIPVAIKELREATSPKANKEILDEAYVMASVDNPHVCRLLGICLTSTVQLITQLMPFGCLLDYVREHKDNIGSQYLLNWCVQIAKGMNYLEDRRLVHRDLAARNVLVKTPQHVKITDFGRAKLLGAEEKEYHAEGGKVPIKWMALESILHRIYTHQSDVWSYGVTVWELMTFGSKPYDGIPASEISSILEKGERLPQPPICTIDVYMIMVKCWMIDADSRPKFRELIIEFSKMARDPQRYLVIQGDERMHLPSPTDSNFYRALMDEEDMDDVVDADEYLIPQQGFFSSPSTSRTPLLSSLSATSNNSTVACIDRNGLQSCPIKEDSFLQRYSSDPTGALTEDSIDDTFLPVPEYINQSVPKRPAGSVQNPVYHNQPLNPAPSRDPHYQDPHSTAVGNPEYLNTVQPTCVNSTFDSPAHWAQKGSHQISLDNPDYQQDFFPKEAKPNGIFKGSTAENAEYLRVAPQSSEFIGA
Epidermal growth factor receptor (Homo sapiens, UniProt P00533, L858R/T790M), sequence (P00533 25-1210 T790M/L858R limits assumed): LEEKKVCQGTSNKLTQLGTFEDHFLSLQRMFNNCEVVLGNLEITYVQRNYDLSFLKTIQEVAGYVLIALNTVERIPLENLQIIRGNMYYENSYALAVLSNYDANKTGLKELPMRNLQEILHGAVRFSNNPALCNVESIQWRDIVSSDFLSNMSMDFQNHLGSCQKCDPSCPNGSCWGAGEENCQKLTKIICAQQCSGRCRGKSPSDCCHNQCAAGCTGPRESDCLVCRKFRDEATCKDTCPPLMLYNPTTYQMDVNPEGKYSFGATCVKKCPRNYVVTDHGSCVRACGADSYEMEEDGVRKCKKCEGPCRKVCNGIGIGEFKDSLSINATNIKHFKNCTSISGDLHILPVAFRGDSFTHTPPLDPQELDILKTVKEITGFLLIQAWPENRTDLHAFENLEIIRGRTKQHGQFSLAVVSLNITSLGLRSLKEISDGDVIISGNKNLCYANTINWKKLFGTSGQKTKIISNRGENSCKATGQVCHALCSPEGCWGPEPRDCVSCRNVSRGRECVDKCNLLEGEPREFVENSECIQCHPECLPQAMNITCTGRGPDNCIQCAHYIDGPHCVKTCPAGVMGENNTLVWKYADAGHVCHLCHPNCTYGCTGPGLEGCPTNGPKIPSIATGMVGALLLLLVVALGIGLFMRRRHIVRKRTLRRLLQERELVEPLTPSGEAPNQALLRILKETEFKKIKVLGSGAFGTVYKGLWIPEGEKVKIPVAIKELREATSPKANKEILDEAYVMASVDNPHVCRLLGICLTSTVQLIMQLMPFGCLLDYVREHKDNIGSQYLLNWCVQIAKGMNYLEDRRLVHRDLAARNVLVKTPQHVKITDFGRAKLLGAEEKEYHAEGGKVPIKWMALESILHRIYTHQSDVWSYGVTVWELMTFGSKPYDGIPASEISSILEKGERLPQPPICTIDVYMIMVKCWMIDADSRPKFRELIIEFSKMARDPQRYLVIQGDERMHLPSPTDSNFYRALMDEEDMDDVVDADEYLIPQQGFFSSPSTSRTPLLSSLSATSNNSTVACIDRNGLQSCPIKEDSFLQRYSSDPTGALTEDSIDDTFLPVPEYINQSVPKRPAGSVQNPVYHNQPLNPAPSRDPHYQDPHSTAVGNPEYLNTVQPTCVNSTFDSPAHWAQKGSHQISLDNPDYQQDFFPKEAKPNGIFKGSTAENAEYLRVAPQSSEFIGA
Cytochrome P450 3A4, sequence (P08684 whole entry): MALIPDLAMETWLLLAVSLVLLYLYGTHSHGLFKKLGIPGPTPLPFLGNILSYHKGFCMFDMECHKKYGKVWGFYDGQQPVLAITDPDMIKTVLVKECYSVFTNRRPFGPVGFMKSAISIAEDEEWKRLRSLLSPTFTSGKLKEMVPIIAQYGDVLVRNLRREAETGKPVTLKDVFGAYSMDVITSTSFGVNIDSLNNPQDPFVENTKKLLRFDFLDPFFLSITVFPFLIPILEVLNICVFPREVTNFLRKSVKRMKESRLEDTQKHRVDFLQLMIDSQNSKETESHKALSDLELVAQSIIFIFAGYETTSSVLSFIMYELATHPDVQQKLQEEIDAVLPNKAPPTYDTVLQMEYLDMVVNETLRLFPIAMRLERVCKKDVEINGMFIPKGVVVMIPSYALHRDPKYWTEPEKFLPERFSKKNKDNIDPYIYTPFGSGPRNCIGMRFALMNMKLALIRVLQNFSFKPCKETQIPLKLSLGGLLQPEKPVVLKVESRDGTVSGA
Cytochrome P450 2C19, sequence (P33261 whole entry): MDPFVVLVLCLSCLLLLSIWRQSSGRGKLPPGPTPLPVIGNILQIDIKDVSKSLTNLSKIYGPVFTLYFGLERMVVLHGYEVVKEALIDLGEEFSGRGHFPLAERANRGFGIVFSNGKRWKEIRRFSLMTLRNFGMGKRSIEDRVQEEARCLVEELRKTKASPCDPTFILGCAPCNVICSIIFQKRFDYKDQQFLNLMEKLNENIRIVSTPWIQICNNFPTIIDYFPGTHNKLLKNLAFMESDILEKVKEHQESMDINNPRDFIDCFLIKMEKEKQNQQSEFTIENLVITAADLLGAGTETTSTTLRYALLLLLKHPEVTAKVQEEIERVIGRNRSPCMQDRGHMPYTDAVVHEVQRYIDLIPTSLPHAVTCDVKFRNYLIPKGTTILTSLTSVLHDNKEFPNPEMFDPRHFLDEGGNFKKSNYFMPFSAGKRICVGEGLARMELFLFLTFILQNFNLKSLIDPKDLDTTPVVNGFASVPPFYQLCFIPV
Cytochrome P450 2C9, sequence (P11712 whole entry): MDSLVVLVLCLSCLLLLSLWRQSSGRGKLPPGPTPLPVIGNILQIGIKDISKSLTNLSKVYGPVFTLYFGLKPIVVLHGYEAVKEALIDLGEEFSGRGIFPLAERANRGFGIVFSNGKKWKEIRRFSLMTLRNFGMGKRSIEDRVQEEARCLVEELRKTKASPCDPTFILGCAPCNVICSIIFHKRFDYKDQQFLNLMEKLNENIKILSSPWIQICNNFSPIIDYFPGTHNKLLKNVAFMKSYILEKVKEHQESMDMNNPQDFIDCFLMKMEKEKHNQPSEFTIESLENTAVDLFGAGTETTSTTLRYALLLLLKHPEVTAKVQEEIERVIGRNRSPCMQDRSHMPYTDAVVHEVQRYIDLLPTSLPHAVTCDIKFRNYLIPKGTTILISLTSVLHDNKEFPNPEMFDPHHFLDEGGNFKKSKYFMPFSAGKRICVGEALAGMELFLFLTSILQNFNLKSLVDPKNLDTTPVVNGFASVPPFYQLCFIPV
Cytoplasmic tyrosine-protein kinase BMX (Homo sapiens), sequence (P51813 whole entry): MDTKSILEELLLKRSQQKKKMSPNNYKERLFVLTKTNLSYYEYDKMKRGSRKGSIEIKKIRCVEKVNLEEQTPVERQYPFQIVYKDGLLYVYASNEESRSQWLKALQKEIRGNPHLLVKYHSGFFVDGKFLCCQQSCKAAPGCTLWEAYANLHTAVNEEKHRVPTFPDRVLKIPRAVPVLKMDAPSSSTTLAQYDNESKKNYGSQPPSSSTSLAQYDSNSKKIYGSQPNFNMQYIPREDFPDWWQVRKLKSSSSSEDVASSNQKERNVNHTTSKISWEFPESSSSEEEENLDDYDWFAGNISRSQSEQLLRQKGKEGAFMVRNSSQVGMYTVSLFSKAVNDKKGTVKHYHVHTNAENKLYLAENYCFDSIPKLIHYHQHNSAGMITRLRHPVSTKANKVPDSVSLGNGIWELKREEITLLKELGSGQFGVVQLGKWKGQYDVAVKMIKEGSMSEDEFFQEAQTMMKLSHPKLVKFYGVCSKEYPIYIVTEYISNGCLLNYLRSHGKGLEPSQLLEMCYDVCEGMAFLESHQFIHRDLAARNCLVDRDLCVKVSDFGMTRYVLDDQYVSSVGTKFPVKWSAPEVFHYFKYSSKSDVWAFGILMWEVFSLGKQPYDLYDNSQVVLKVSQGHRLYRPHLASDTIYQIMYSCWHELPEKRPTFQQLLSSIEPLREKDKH
Cytochrome P450 1A2, sequence (P05177 whole entry): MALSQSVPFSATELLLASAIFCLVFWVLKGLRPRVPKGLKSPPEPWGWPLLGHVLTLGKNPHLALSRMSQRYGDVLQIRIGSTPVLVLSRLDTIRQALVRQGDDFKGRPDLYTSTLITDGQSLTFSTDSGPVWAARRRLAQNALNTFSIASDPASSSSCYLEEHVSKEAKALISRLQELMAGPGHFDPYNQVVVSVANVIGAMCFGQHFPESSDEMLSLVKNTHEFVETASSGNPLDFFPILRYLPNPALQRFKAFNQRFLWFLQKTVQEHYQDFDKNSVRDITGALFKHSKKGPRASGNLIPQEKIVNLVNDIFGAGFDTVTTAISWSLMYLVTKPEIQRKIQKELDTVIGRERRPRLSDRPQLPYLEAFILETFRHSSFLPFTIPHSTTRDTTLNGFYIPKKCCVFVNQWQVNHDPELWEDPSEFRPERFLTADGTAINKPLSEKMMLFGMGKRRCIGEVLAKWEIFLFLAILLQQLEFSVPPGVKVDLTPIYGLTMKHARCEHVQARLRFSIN

Question: Which IC50 [1] does the source give for `CCOc1cc2ncc(C#N)c(Nc3ccc(OCc4cccc(F)c4)c(Cl)c3)c2cc1NC(=O)CC1CCSS1` (stereo not drawn) here?
Answer: 10.9 to 11 nM

Question: And the GI50 (A549 [2])?
Answer: 540 nM

Question: What about the GI50 (NCI-H322M [3]) of the same compound?
Answer: 600 nM

Question: What about the GI50 (NCI-H460 [4]) of the same compound?
Answer: 470 nM

Question: What about the GI50 (MOLT-4) of the same compound?
Answer: 160 nM

Question: And the CC50 (A549 [5])?
Answer: 3400 nM

Question: And the CC50 (NCI-H322M [6])?
Answer: > 25000 nM

Question: What about the CC50 (NCI-H460 [7]) of the same compound?
Answer: 1950 nM

Question: And the CC50 (CCRF-CEM [8])?
Answer: > 25000 nM

Question: And the TI (NCI-H322M [9])?
Answer: >41.5

Question: What about the TI (NCI-H460 [10]) of the same compound?
Answer: 4.1

Question: What about the TI (CCRF-CEM [11]) of the same compound?
Answer: >166

Question: And the Kd [12]?
Answer: 14 nM

Question: And the Kd [13]?
Answer: 10000 nM

Question: What about the Kd [14] of the same compound?
Answer: 12 nM

Question: And the Kd [15]?
Answer: 13 nM

Question: And the Kd [16]?
Answer: 7.9 nM

Question: And the Kd [17]?
Answer: 4.8 nM

Question: And the Ratio IC50 (Homo sapiens)?
Answer: 14.7

Question: And the inhibition [18]?
Answer: 0%

Question: What about the inhibition [19] of the same compound?
Answer: 10%

Question: What about the inhibition [20] of the same compound?
Answer: 0%

Question: What about the inhibition [21] of the same compound?
Answer: 20%

Question: And the Kd [22]?
Answer: 9.6 nM

Question: What about the IC50 (Cytochrome P450 1A2) of the same compound?
Answer: > 50000 nM

Question: What about the IC50 (Cytochrome P450 3A4) of the same compound?
Answer: > 50000 nM

Question: And the IC50 (Cytochrome P450 2C9)?
Answer: > 50000 nM

Question: What about the IC50 (Cytochrome P450 2C19) of the same compound?
Answer: > 50000 nM

Question: And the IC50 (Cytochrome P450 2D6)?
Answer: > 50000 nM

Question: What about the half-life [23] of the same compound?
Answer: 60 min

Question: And the half-life [24]?
Answer: 57.3 min

Question: And the half-life [25]?
Answer: 86.1 min

Question: And the half-life [26]?
Answer: 53.6 min
